Active and inactive are the calls of the source. No cut-off for these calls is given here.
Tests used:
[1] = test system: HeLa; assay: Induction of apoptosis in human HeLa cells assessed as caspase-3 activation after 24 to 48 hrs by Western blotting analysis; type: functional, cell-based
In short: (§1)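 HeLa cells treated at indicated concentrations and times; washed in cold PBS, lysed 30 min at 0 °C, cleared at 15 000 × g; 20 μg protein resolved on 7.5–15% gradient SDS-PAGE, blotted to PVDF, primary antibodies 2 h room temperature, peroxidase secondary 60 min, ECL detection; β-actin reprobe for loading.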

[2] = test system: LoVo; assay: Resistance ratio of IC50 for human LoVo/DX cells to IC50 for human LoVo cells; type: functional
In short: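 Ratio of IC50 in resistant line to IC50 in parental line (CEMVbl-100/CEM; LoVoDoxo/LoVo), each IC50 from 72 h MTT dose–response curves, ≥3 independent experiments.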

[3] = molecular target: Tubulin (Bos taurus) (UniProt Q6B856+Q862L2+Q862F3); assay: Inhibition of bovine brain tubulin polymerization at 20 uM by turbidimetry
In short: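 Purified bovine brain tubulin (10 μM) preincubated with compound in glutamate buffer at 30 °C, cooled to 0 °C, GTP added, then warmed to 30 °C in cuvettes; assembly followed turbidimetrically; concentrations up to 20 μM.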

[4] = test system: HeLa; assay: Induction of apoptosis in human HeLa cells assessed as cell viability at 2.5 uM after 48 hrs by MTT assay in presence of dithiothreitol; type: functional, cell-based
In short: (§2)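 HeLa cells exposed to 2.5 μM compound for 48 h with scavengers (NAC 100 μM, GSH 1 mM or DTT 1 mM, among others); viability by MTT; means ± SEM of four independent experiments, Student's t-test.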

[5] = test system: HeLa; assay: Induction of apoptosis in human HeLa cells assessed as GSH depletion at 1 to 2.5 uM after 24 hrs by CMFDA staining-based flow cytometry in presence of N-acetylcysteine; type: functional, cell-based
In short: (§3)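 HeLa cells treated 24 h with compound, alone or with 100 μM NAC; harvested and loaded with 5 μM CMFDA, 30 min at 37 °C; intracellular GSH read as CMFDA fluorescence by flow cytometry; means ± SEM.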

[6] = test system: HeLa; assay: Induction of apoptosis in human HeLa cells assessed as caspase-8 activation at 1 to 2.5 uM after 24 to 48 hrs by Western blotting analysis; type: functional, cell-based; in short: as §1
[7] = test system: HeLa; assay: Induction of apoptosis in human HeLa cells assessed as PARP cleavage at 1 to 2.5 uM by Western blotting analysis; type: functional, cell-based; details: TDE = time-dependent effect; in short: as §1
[8] = test system: HeLa; assay: Induction of apoptosis in human HeLa cells assessed as increase in Bax protein expression at 1 to 2.5 uM after 24 to 48 hrs by Western blotting analysis; type: functional, cell-based
[9] = test system: CCRF-CEM; assay: Cytotoxicity against human CEM cells assessed as growth inhibition after 72 hrs by MTT assay; type: functional, cell-based
[10] = Selectivity ratio of IC50 for human resting PBMC to IC50 for human CEM cells; type: ADME, cell-based, CCRF-CEM; details: resting PBMC versus CEM cells, read-out: Ratio IC50
[11] = test system: HeLa; assay: Induction of apoptosis in human HeLa cells assessed as caspase-3 activation at 1 to 2.5 uM by Western blotting analysis; type: functional, cell-based; details: TDE = time-dependent effect; in short: as §1
[12] = test system: HeLa; assay: Induction of apoptosis in human HeLa cells assessed as GSH depletion after 24 hrs by CMFDA staining-based flow cytometry; type: functional, cell-based; in short: as §3
[13] = test system: HeLa; assay: Induction of apoptosis in human HeLa cells assessed as cell viability at 2.5 uM after 48 hrs by MTT assay in presence of N-acetylcysteine; type: functional, cell-based; in short: as §2
[14] = Cytotoxicity against human LoVo/DX cells assessed as growth inhibition after 72 hrs by MTT assay; type: functional, cell-based
[15] = Cytotoxicity against human CEM/VBL100 cells assessed as growth inhibition after 72 hrs by MTT assay; type: functional, cell-based; details: CEM/VBL100, 72 h
[16] = Selectivity ratio of IC50 for human resting PBMC to IC50 for human Jurkat cells; type: ADME, cell-based; details: resting PBMC versus Jurkat cells, read-out: Ratio IC50
[17] = test system: HeLa; assay: Induction of intracellular ROS generation in human HeLa cells at 1 to 5 uM after 1 to 6 hrs by hydroethidine staining-based flow cytometry; type: functional, cell-based
In short: (§4)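 HeLa cells treated at various concentrations and times; ROS followed by flow cytometry with H2DCFDA or hydroethidine (HE, mainly superoxide).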

[18] = test system: PBMC; assay: Cytotoxicity against human PHA-stimulated PBMC assessed as growth inhibition after 72 hrs by MTT assay; type: functional, cell-based
[19] = test system: HeLa; assay: Induction of apoptosis in human HeLa cells assessed as increase in Bak protein expression at 1 to 2.5 uM after 24 to 48 hrs by Western blotting analysis; type: functional, cell-based
[20] = test system: HeLa; assay: Cell cycle arrest in human HeLa cells assessed as accumulation at G2/M phase after 24 hrs by propidium iodide staining-based flow cytometry; type: functional
In short: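 HeLa cells in exponential growth (2.5 × 10^5) treated 24 h at various concentrations; ethanol-fixed (70%, ice-cold), lysed with RNase A/0.1% Triton X-100, PI-stained; DNA content by flow cytometry, phase percentages from DNA histograms.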

[21] = test system: HeLa; assay: Cytotoxicity against human HeLa cells assessed as growth inhibition after 72 hrs by MTT assay; type: functional, cell-based
[22] = test system: HeLa; assay: Induction of DNA damage in human HeLa cells assessed as increase in gammaH2A.X protein expression at 1 to 2.5 uM after 24 hrs by Western blotting analysis; type: functional, cell-based
[23] = test system: HeLa; assay: Induction of intracellular ROS generation in human HeLa cells after 1 to 6 hrs by H2DCFDA staining-based flow cytometry; type: functional, cell-based; in short: as §4
[24] = test system: HeLa; assay: Induction of apoptosis in human HeLa cells assessed as reduction in Bcl-2 protein expression at 1 to 2.5 uM after 48 hrs by Western blotting analysis; type: functional, cell-based; in short: as §1
[25] = test system: LoVo; assay: Cytotoxicity against human LoVo cells assessed as growth inhibition after 72 hrs by MTT assay; type: functional, cell-based
[26] = test system: HeLa; assay: Induction of apoptosis in human HeLa cells assessed as caspase-9 activation at 1 to 2.5 uM after 24 to 48 hrs by Western blotting analysis; type: functional, cell-based; in short: as §1
[27] = test system: HeLa; assay: Induction of apoptosis in human HeLa cells assessed as cell viability at 2.5 uM after 48 hrs by MTT assay in presence of reduced glutathione; type: functional, cell-based; in short: as §2
[28] = molecular target: Tubulin (Homo sapiens) (UniProt P68371+Q9H4B7+P0DPH7+P68366+Q13509+Q71U36+P04350+Q3ZCM7+P07437+P68363+Q9BQE3+Q6PEY2+Q13885+Q9BVA1+Q9BUF5); assay: Inhibition of tubulin polymerization in human HeLa cells assessed as microtubule disruption at 2.5 to 5 uM after 24 hrs by immunofluorescence microscopy relative to untreated control; type: cell-based
In short: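 HeLa cells exposed 24 h to 2.5 or 5.0 μM versus untreated; fixed in cold 4% formaldehyde 15 min, stained with anti-β-tubulin monoclonal (1:1000) and Alexa secondary (1:2000), DAPI counterstain; imaged by confocal microscopy at 20×.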

[29] = test system: HeLa; assay: Induction of apoptosis in human HeLa cells assessed as reduction in Bcl-2 protein expression at 1 to 2.5 uM by Western blotting analysis; type: functional, cell-based; details: TDE = time-dependent effect; in short: as §1
[30] = test system: MCF7; assay: Cytotoxicity against human MCF7 cells assessed as growth inhibition after 72 hrs by MTT assay; type: functional, cell-based; details: MCF7, 72 h

SMILES: C=C(Br)C(=O)Nc1ccc(/C=C/C(=O)Nc2cc(OC)c(OC)c(OC)c2)cc1
- Activity [1]: Dose-dependent effect
- Ratio IC50 [2]: 0.6
- inhibition [3]: inactive
- Activity [4]: inactive
- Activity [5]: inactive
- Activity [6]: Active
- Activity [7]: tde
- Activity [8]: inactive
- IC50 [9]: 0.025 µM
- selectivity ratio [10]: 10
- Activity [11]: tde
- Activity [12]: Dose-dependent effect
- Activity [13]: inactive
- IC50 [14]: 1.37 µM
- IC50 [15]: 0.015 µM
- selectivity ratio [16]: 10
- Activity [17]: inactive
- IC50 [18]: 0.24 µM
- Activity [19]: inactive
- Activity [20]: Dose-dependent effect
- IC50 [21]: 0.49 µM
- Activity [22]: Active
- Activity [23]: Dose-dependent effect
- Activity [24]: Active
- IC50 [25]: 2.1 µM
- Activity [26]: inactive
- Activity [27]: inactive
- inhibition [28]: inactive
- Activity [29]: tde
- IC50 [30]: 3 µM

From ChEMBL document CHEMBL3286242, “Design, synthesis and biological evaluation of arylcinnamide hybrid derivatives as novel anticancer agents” (Eur J Med Chem, 2014)
